Measured values from ChEMBL document CHEMBL1152519, “Synthesis, structural activity-relationships, and biological evaluation of novel amide-based allosteric binding site antagonists in NR1A/NR2B N-methyl-D-aspartate receptors” (Bioorg Med Chem, 2009).
Calls of active or inactive are those of the source. The calls are words filed in the database; no cut-off is given here.

Assays:
[1] = biological target: Ionotropic glutamate receptor NMDA 1/2D (Rattus norvegicus, UniProt P35439+Q62645); assay: Antagonist activity at rat recombinant NR1/NR2D receptor expressed in Xenopus laevis oocytes assessed as inhibition of glutamate/glycine-induced current by two electrode voltage clamp method; type: functional, cell-based, Oocyte
Procedure, shortened: (§1)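 Xenopus oocytes expressing NR1/NR2 (wild type or amino terminal domain deletion mutant) recorded by TEVC at −40 mV, room temperature, pH 7.4–7.6, with EDTA 10 μM. Maximal glutamate/glycine applied alone, then with 5–8 successive compound concentrations. Leak-corrected; responses under 50 nA excluded. IC50 from fitted composite curve. NR1/NR2A oocytes were pre-incubated in 50 μM BAPTA-AM.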

[2] = biological target: Glutamate receptor ionotropic, kainate 2 (Rattus norvegicus) (UniProt P42260); assay: Antagonist activity at rat recombinant GluR6 expressed in Xenopus laevis oocytes assessed as inhibition of concanavalin A/glutamate-induced current at 3 uM by two electrode voltage clamp method; type: functional, cell-based; settings: Oocyte
Procedure, shortened: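 Oocytes expressing homomeric GluR6 (5–10 ng cRNA) pretreated 5 min with 10 μM concanavalin-A. Currents evoked by 100 μM glutamate at −40 mV, with or without 3 μM compound, and given as percent of control. Mean ± SEM of 4–10 oocytes; paired t-test.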

[3] = biological target: Glutamate receptor 1 (Rattus norvegicus) (UniProt P19490); assay: Antagonist activity at rat recombinant GluR1 expressed in Xenopus laevis oocytes assessed as inhibition of glutamate-induced current at 3 uM by two electrode voltage clamp method; type: functional, cell-based; settings: Oocyte
Procedure, shortened: (§2)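 GluR1 homomers expressed from 5–10 ng cRNA in Xenopus oocytes. Clamped at −40 mV. Currents evoked by 100 μM glutamate with 3 μM compound, expressed as % of control without compound. Mean ± SEM, 4–10 oocytes; paired t-test.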

[4] = organism: Rattus norvegicus; assay: Inhibition of voltage-gated sodium channel in Sprague-Dawley rat cortical neuron at 3 uM by whole cell patch clamp technique
[5] = organism: Rattus norvegicus; assay: Inhibition of voltage-gated potassium channel in Sprague-Dawley rat cortical neuron at 3 uM by whole cell patch clamp technique
[6] = biological target: T1, Glutamate NMDA receptor; Grin1/Grin2b (Rattus norvegicus) (UniProt P35439+Q00960); assay: Antagonist activity at rat recombinant NR1/NR2B receptor expressed in Xenopus laevis oocytes assessed as voltage-independent inhibition of glutamate/glycine-induced current at 0.054 uM by two electrode voltage clamp method; type: functional, cell-based; settings: Oocyte
Procedure, shortened: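 Rat NR1/NR2B oocytes were voltage clamped and the current–voltage relation recorded for 50 μM glutamate plus 30 μM glycine, with and without 0.054 μM compound coapplied; n = 5.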

[7] = Antagonist activity at rat NR1/NR2B receptor deltaATD mutant expressed in Xenopus laevis oocytes assessed as inhibition of glutamate/glycine-induced current by two electrode voltage clamp method; type: functional, cell-based; settings: Oocyte; procedure, shortened: as §1
[8] = tested on: Oocyte; assay: Antagonist activity at rat NR1/NR2B receptor deltaATD mutant expressed in Xenopus laevis oocytes assessed as inhibition of glutamate/glycine-induced current at 0.01 to 100 uM by two electrode voltage clamp method; type: functional, cell-based
Procedure, shortened: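 Oocytes express NR1/NR2B amino-terminal-domain mutants (mouse D101A point mutant; rat ATD deletion). Concentration–effect curves were recorded by two-electrode voltage clamp at −40 mV and 23 °C, with 50 μM glutamate plus 30 μM glycine. Each step is compound plus agonists, expressed relative to agonists alone.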

[9] = tested on: MDCK; assay: Apparent permeability from apical to basolateral side of MDR1-expressing MDCK cells at 5 uM after 2 hrs by LC-MS/MS analysis; type: ADME, cell-based, Canis lupus familiaris; settings: dog
Procedure, shortened: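 MDR1-MDCK monolayers grown 7–11 days on Transwells. Compound at 5 μM in HBSS pH 7.4 (final DMSO ≤1%) added apically (A–B) or basally (B–A). Incubated 2 h at 37 °C; both compartments quantified by LC–MS/MS against a >4-point calibration. Papp given in ×10−6 cm/s; efflux ratio = B–A/A–B. Duplicates.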

[10] = biological target: Glutamate NMDA receptor; Grin1/Grin2c (Rattus norvegicus) (UniProt P35439+Q00961); assay: Antagonist activity at rat recombinant NR1/NR2C receptor expressed in Xenopus laevis oocytes assessed as inhibition of glutamate/glycine-induced current at 3 uM by two electrode voltage clamp method relative to control; type: functional, cell-based; settings: Oocyte
Procedure, shortened: (§3)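 Xenopus oocytes injected with NR1-1a (3–5 ng) plus NR2A, 2B, 2C or 2D cRNA (7–10 ng), kept at 15 °C. Voltage clamp at −40 mV. Responses to 50 μM glutamate + 30 μM glycine with 3 μM compound, as % of response without compound. NR2A oocytes pre-loaded with 50 μM BAPTA-AM. Mean ± SEM, 4–10 oocytes; paired t-test.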

[11] = biological target: Glutamate NMDA receptor; Grin1/Grin2b (Rattus norvegicus, UniProt P35439+Q00960); assay: Antagonist activity at rat recombinant NR1/NR2B receptor expressed in frog oocytes assessed as inhibition of glutamate/glycine-induced current by two electrode voltage clamp method; type: functional, cell-based, Oocyte; procedure, shortened: as §1
[12] = biological target: Ionotropic glutamate receptor NMDA 1/2D (Rattus norvegicus) (UniProt P35439+Q62645); assay: Antagonist activity at rat recombinant NR1/NR2D receptor expressed in Xenopus laevis oocytes assessed as inhibition of glutamate/glycine-induced current at 3 uM by two electrode voltage clamp method relative to control; type: functional, cell-based; settings: Oocyte; procedure, shortened: as §3
[13] = biological target: Glutamate receptor 1 (Rattus norvegicus) (UniProt P19490); assay: Antagonist activity at rat recombinant GluR1 expressed in Xenopus laevis oocytes assessed as inhibition of glutamate-induced current at 3 uM by two electrode voltage clamp method relative to control; type: functional, cell-based; settings: Oocyte; procedure, shortened: as §2
[14] = biological target: Glutamate NMDA receptor; GRIN1/GRIN2B (Homo sapiens, UniProt Q05586+Q13224); assay: Antagonist activity at human recombinant NR1/NR2B receptor expressed in frog oocytes assessed as inhibition of glutamate/glycine-induced current by two electrode voltage clamp method; type: functional, cell-based, Oocyte
Procedure, shortened: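 Human NR1/NR2B cRNA injected into Xenopus oocytes. Two-electrode voltage clamp at −40 mV, 23 °C, 2–7 d after injection. Glutamate/glycine (50–100 μM/30 μM) applied, then with 5–8 compound concentrations. Bath contains 10 μM EDTA; leak-corrected.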

[15] = biological target: Glutamate receptor ionotropic, NMDA 1/NMDA 2B (Mus musculus, UniProt P35438+Q01097); assay: Antagonist activity at mouse recombinant NR1/NR2B receptor expressed in frog oocytes assessed as inhibition of glutamate/glycine-induced current by two electrode voltage clamp method; type: functional, cell-based, Oocyte
Procedure, shortened: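 Xenopus oocytes injected with 3–5 ng NR1 and 7–10 ng NR2 cRNA, kept in Barth's solution at 15 °C, recorded 2–7 d later at 23 °C under two-electrode voltage clamp at −40 mV. Bath was 90 NaCl, 1 KCl, 10 HEPES, 0.5 BaCl2 (mM), pH 7.4/7.6, plus 10 μM EDTA. Glutamate (50–100 μM) plus glycine 30 μM was applied, then 5–8 inhibitor concentrations. Leak-corrected; n = 11 oocytes from 2 frogs.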

[16] = biological target: T1, Glutamate NMDA receptor; Grin1/Grin2b (Rattus norvegicus); assay: Antagonist activity at rat recombinant NR1/NR2B receptor expressed in Xenopus laevis oocytes assessed as inhibition of glutamate/glycine-induced current at 3 uM by two electrode voltage clamp method; type: functional, cell-based; settings: Oocyte
Procedure, shortened: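 Oocytes (stage V–VI, Xenopus laevis) injected with NR1 and NR2 cRNA, held 1–7 d at 15 °C. TEVC at −40 mV, 23 °C, in 90 NaCl/1 KCl/10 HEPES/0.5 BaCl2 (mM) plus 10 μM EDTA. Current to 50 μM glutamate plus 30 μM glycine with 3 μM compound, given as percent of control; 4–10 oocytes.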

Chain of Glutamate receptor 1 (Rattus norvegicus) (P19490 whole entry): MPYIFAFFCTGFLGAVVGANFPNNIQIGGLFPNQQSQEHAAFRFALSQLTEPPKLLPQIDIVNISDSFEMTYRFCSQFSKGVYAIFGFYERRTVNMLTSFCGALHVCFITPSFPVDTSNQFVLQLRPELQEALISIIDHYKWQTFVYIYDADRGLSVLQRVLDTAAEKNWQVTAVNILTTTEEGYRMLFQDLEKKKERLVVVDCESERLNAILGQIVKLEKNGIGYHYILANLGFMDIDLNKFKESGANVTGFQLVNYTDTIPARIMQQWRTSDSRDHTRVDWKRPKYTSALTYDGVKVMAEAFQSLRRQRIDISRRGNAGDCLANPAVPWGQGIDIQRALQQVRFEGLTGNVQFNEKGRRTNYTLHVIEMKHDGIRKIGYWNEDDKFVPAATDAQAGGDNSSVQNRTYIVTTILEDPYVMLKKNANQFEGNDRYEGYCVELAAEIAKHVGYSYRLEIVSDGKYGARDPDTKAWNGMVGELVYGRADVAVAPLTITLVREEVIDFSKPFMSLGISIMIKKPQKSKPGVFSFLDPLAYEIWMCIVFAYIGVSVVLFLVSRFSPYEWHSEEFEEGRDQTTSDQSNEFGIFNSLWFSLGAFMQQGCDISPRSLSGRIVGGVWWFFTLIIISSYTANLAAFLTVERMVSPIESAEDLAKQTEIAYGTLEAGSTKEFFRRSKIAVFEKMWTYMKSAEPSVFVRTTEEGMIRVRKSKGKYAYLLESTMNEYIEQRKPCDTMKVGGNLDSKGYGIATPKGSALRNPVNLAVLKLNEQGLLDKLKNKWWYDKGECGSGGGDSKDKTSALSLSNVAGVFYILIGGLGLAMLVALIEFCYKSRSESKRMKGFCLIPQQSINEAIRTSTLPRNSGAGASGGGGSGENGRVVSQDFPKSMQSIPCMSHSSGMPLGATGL
Chain of Glutamate receptor ionotropic, kainate 2 (Rattus norvegicus) (P42260 whole entry): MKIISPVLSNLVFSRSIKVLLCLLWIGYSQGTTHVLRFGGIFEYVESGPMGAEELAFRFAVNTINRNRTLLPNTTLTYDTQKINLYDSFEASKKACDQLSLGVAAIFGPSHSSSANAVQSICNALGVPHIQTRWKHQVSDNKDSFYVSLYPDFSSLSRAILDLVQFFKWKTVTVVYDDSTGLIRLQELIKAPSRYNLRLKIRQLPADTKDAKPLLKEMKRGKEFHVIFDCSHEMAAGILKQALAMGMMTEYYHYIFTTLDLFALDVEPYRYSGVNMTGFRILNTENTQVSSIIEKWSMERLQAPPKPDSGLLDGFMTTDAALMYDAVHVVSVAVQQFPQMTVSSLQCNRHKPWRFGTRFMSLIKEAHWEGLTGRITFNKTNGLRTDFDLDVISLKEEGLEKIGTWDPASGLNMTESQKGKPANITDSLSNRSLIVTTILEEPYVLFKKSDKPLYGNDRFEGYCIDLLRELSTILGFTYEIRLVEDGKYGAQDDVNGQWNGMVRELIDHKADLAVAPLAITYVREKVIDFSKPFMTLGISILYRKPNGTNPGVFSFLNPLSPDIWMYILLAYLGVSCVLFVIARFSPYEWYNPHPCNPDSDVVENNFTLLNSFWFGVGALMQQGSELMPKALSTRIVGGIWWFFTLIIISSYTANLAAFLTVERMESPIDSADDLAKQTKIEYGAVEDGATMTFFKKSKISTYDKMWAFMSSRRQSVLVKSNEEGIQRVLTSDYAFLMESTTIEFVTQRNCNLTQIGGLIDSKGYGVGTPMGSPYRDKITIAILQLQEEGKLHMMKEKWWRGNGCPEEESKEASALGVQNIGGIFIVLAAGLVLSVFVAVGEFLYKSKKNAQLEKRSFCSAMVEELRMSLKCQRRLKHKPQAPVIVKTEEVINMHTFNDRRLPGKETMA
Chain of Glutamate receptor ionotropic, NMDA 1/NMDA 2B (Q01097 whole entry, other chains not shown): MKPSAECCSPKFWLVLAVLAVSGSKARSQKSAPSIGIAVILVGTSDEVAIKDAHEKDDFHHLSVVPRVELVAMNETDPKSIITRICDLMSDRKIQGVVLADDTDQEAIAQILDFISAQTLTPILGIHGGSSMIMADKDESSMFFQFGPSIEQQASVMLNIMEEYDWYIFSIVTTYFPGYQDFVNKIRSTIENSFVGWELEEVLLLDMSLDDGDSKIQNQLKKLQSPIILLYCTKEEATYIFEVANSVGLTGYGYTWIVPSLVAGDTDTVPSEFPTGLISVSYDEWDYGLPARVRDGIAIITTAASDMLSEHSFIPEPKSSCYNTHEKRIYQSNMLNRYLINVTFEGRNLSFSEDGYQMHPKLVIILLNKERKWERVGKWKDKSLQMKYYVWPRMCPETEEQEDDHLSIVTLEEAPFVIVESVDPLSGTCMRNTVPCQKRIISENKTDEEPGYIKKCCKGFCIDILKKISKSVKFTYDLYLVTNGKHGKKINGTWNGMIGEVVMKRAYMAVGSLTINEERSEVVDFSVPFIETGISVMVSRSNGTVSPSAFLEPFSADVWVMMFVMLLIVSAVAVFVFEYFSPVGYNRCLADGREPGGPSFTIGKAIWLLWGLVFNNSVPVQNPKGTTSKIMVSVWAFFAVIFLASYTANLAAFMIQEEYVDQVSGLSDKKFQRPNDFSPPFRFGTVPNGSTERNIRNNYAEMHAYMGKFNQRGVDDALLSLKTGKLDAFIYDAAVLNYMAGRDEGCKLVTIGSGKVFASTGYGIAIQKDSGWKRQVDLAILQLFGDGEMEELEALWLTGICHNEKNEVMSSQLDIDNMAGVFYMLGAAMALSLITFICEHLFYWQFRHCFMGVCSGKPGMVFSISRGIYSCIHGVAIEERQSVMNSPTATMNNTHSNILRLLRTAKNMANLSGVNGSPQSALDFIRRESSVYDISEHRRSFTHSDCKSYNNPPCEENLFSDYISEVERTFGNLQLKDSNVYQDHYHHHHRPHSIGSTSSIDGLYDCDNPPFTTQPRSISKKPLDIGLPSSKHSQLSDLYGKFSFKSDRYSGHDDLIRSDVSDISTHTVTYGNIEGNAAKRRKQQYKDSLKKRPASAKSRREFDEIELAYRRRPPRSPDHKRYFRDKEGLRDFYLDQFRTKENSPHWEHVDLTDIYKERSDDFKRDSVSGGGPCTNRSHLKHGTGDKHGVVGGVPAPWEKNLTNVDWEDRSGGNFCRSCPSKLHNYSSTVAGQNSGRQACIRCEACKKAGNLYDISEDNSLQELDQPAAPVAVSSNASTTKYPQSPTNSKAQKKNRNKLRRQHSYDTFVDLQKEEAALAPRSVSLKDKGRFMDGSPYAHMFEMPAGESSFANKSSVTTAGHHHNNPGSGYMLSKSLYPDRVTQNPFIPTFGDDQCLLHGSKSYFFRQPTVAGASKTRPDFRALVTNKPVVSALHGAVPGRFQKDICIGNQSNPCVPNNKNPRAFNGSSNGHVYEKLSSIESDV
Chain of Glutamate NMDA receptor; GRIN1/GRIN2B (Q13224 whole entry, other chains not shown): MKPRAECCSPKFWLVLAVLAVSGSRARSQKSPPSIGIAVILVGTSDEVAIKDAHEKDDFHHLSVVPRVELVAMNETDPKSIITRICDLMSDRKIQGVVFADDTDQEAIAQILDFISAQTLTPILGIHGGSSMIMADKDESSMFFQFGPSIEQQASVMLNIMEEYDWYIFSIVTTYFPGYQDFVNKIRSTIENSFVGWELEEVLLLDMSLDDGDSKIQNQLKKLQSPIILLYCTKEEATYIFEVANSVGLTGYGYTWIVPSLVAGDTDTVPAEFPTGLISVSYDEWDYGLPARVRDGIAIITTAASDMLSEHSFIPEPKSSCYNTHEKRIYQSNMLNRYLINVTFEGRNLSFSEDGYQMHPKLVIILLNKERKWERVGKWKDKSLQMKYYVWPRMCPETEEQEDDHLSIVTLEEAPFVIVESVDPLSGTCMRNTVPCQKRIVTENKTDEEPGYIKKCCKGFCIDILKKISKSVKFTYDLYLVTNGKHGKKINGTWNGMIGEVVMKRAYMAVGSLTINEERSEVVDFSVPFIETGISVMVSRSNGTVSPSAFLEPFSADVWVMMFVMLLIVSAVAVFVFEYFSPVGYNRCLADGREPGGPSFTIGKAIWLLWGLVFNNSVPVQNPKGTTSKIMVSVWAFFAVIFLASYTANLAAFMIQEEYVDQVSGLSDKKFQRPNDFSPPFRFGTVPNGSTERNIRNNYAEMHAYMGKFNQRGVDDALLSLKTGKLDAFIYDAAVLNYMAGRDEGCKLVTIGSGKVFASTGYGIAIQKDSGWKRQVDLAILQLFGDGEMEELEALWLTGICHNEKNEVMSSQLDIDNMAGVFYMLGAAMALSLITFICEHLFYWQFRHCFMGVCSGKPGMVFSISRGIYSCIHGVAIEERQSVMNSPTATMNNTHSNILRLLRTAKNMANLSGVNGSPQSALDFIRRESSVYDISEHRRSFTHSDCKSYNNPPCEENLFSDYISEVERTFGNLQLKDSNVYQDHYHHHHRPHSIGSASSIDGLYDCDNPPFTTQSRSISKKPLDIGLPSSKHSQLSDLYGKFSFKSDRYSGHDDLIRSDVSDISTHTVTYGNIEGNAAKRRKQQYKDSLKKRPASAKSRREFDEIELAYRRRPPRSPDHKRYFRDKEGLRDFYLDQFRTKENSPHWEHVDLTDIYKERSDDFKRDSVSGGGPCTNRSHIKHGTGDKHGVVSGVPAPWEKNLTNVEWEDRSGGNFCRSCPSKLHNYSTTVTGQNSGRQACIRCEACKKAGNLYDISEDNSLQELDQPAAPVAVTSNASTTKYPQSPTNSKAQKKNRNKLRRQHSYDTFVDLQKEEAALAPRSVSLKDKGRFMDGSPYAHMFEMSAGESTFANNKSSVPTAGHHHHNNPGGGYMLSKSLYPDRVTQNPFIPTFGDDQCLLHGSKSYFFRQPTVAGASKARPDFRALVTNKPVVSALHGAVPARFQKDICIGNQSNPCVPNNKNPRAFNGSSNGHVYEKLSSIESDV

For `CS(=O)(=O)Nc1ccc(OCC(=O)NCCNc2ccc(Cl)c(Cl)c2)cc1`, the IC50 [1] was 107000 nM, the inhibition [2] was “inactive” and the inhibition [3] was “inactive”. For the same compound, the inhibition [4] was “inactive”, the inhibition [5] was “inactive” and the inhibition [6] was “Active”. For the same compound, the IC50 [7] was 563000 nM, the inhibition [8] was “inactive” and the Papp [9] was 1.8 ×10⁻⁶ cm/s. It also gave a % response [10] of 98%, an IC50 [11] of 57 nM and a % response [12] of 91%. The % response [13] was 101%, the IC50 [14] was 54 nM and the IC50 [15] was 36 nM. It also gave an inhibition [16] of 88%.
